pIC50: −log10 of the molar value. Each block holds one molecule with its values, some of them ahead of it. Activity calls are given as the source filed them. No cut-off for these calls is given here.
Key:
[1] = system: MDA-MB-231; experiment: Antiinvasive activity in human MDA-MB-231 cells assessed as inhibition of cell invasion at 5 uM by boyden chamber method relative to control; assay type: functional
[2] = system: MDA-MB-231; experiment: (§1) Ex vivo antitumor activity against human MDA-MB-231 cells co-cultured with neonatal Swiss mouse bone in BGJb medium assessed as inhibition of tumor growth at 5 uM administered simultaneously with cancer cells measured on day 5 post treatment by Gaussia luciferase reporter gene assay relative to control; assay type: functional
Outline: (§2)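 Calvariae from […] Swiss mouse pups were punched into 4 or 5 mm disks. Each was seeded with 1 x 10^4 tumor cells (lentiviral secreted Gaussia luciferase/GFP-blasticidin, FACS-sorted GFP+) in BGJb plus 10% fetal calf serum at 37°C, 5% CO2. After 24 h bones moved to fresh wells; medium changed every 2 days. Conditioned-medium luciferase read as RLU. Biological triplicate, mean ± SD, Welch's t-test.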

[3] = system: MDA-MB-231; experiment: as §1, with “day 7” for “day 5”; assay type: functional; outline: as §2
[4] = system: MDA-MB-231; experiment: (§3) Ex vivo antitumor activity against human MDA-MB-231 cells co-cultured with neonatal Swiss mouse bone in BGJb medium assessed as inhibition of tumor growth at 5 uM administered on day 2 post cancer cells addition measured on day 5 post treatment by Gaussia luciferase reporter gene assay relative to control; assay type: functional; outline: as §2
[5] = system: MDA-MB-231; experiment: as §3, with “day 7” for “day 5”; assay type: functional; outline: as §2
[6] = system: MDA-MB-231; experiment: Antiinvasive activity in human MDA-MB-231 cells by boyden chamber method; assay type: functional, cell-based
[7] = system: MDA-MB-231; experiment: Cytotoxicity against human MDA-MB-231 cells at 0.625 to 5 uM after 24 hrs; assay type: cell-based; settings: mda-mb-231, 24 h
[8] = system: U-87 MG; experiment: Antiinvasive activity in human U87 cells at 5 uM by boyden chamber method; assay type: functional, cell-based; settings: U-87MG ATCC
[9] = system: NCI-H460; experiment: Antiinvasive activity in human NCI-H460 cells at 5 uM by boyden chamber method; assay type: functional, cell-based
[10] = system: MIA PaCa-2; experiment: Antiinvasive activity in human MIAPaCa2 cells at 5 uM by boyden chamber method; assay type: functional, cell-based
[11] = system: U-87 MG; experiment: Cytotoxicity against human U87 cells after 24 hrs; assay type: cell-based; settings: u-87mg atcc
[12] = system: NCI-H460; experiment: Cytotoxicity against human NCI-H460 cells after 24 hrs; assay type: cell-based; settings: nci-h460, 24 h
[13] = system: MIA PaCa-2; experiment: Cytotoxicity against human MIAPaCa2 cells after 24 hrs; assay type: cell-based; settings: mia paca-2, 24 h
[14] = system: MDA-MB-231; experiment: Antimigratory activity in human MDA-MB-231 cells at 10 uM after 9 hrs by wound healing assay; assay type: functional, cell-based
Outline: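 Confluent monolayers in 12-well plates were scratched with a micropipette tip, washed, then cultured in complete medium with compound. Gap width between wound edges was measured by microscopy in three random regions right after wounding and at 6 and 9 h.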

[15] = Inhibition of angiogenesis in human HRMEC assessed as inhibition of endothelial cell tube formation up to 10 uM after 8 hrs by microscopic analysis
Outline: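 Primary human retinal microvascular endothelial cells were grown on Matrigel in complete medium for 8 h, then tubule formation was measured. Significance was assessed by ANOVA.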

[16] = system: MDA-MB-231; experiment: Cytotoxicity against human MDA-MB-231 cells at 12.5 uM after 3 days by MTS assay; assay type: cell-based; settings: mda-mb-231, 72 h
[17] = system: Bone; experiment: Down regulation of TRAP expression in neonatal Swiss mouse calvariae bone co-cultured with human MDA-MB-231 cells measured on day 7 post treatment by SYBR green-dye based RT-qPCR analysis; assay type: functional, tissue-based; settings: Bone element
Outline: (§4)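 Calvarial disk cultures ([…] Swiss pups) in BGJb plus 10% fetal calf serum were PBS-washed at day 7 and bead-homogenized in Qiazol. Aqueous-phase RNA was isolated, reverse-transcribed and run in triplicate real-time PCR with species-specific primers. Expression was normalized to ribosomal protein L32 mRNA. n = 3 or 4 cultures, ANOVA.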

[18] = system: Bone; experiment: Down regulation of RANKL expression in neonatal Swiss mouse calvariae bone co-cultured with human MDA-MB-231 cells measured on day 7 post treatment by SYBR green-dye based RT-qPCR analysis; assay type: functional, tissue-based; settings: Bone element; outline: as §4
[19] = system: Bone; experiment: Effect on Col1A1 expression in neonatal Swiss mouse calvariae bone co-cultured with human MDA-MB-231 cells measured on day 7 post treatment by SYBR green-dye based RT-qPCR analysis; assay type: functional, tissue-based; settings: Bone element; outline: as §4
[20] = system: Bone; experiment: Effect on osteocalcin expression in neonatal Swiss mouse calvariae bone co-cultured with human MDA-MB-231 cells measured on day 7 post treatment by SYBR green-dye based RT-qPCR analysis; assay type: functional, tissue-based; settings: Bone element; outline: as §4
[21] = system: MDA-MB-231; experiment: Effect on ICAM expression in human MDA-MB-231 cells co-cultured with neonatal Swiss mouse calvariae bone measured on day 7 post treatment by SYBR green-dye based RT-qPCR analysis; assay type: functional, cell-based; outline: as §4
[22] = system: MDA-MB-231; experiment: Down regulation of ENPP1 expression in human MDA-MB-231 cells co-cultured with neonatal Swiss mouse calvariae bone measured on day 7 post treatment by SYBR green-dye based RT-qPCR analysis relative to control; assay type: functional; outline: as §4
[23] = system: MDA-MB-231; experiment: Effect on CTGF expression in human MDA-MB-231 cells co-cultured with neonatal Swiss mouse calvariae bone measured on day 7 post treatment by SYBR green-dye based RT-qPCR analysis; assay type: functional, cell-based; outline: as §4
[24] = system: MDA-MB-231; experiment: Effect on CCL2 expression in human MDA-MB-231 cells co-cultured with neonatal Swiss mouse calvariae bone measured on day 7 post treatment by SYBR green-dye based RT-qPCR analysis; assay type: functional, cell-based; outline: as §4
[25] = system: MDA-MB-231; experiment: Down regulation of IL11 expression in human MDA-MB-231 cells co-cultured with neonatal Swiss mouse calvariae bone measured on day 7 post treatment by SYBR green-dye based RT-qPCR analysis relative to control; assay type: functional; outline: as §4
[26] = system: MDA-MB-231; experiment: Down regulation of IL-8 expression in human MDA-MB-231 cells co-cultured with neonatal Swiss mouse calvariae bone measured on day 7 post treatment by SYBR green-dye based RT-qPCR analysis; assay type: functional, cell-based; outline: as §4
[27] = system: MDA-MB-231; experiment: Down regulation of FGF5 expression in human MDA-MB-231 cells co-cultured with neonatal Swiss mouse calvariae bone measured on day 7 post treatment by SYBR green-dye based RT-qPCR analysis; assay type: functional, cell-based; outline: as §4
[28] = system: MDA-MB-231; experiment: Upregulation of BCL2L1 expression in human MDA-MB-231 cells co-cultured with neonatal Swiss mouse calvariae bone measured on day 7 post treatment by SYBR green-dye based RT-qPCR analysis; assay type: functional, cell-based; outline: as §4
[29] = system: MDA-MB-231; experiment: Upregulation of Fas expression in human MDA-MB-231 cells co-cultured with neonatal Swiss mouse calvariae bone measured on day 7 post treatment by SYBR green-dye based RT-qPCR analysis; assay type: functional, cell-based; outline: as §4
[30] = system: Bone; experiment: Effect on TRAP expression in neonatal Swiss mouse calvariae bone measured on day 7 post treatment by SYBR green-dye based RT-qPCR analysis; assay type: functional, tissue-based; settings: Bone element; outline: as §4
[31] = system: Bone; experiment: Effect on RANKL expression in neonatal Swiss mouse calvariae bone measured on day 7 post treatment by SYBR green-dye based RT-qPCR analysis; assay type: functional, tissue-based; settings: Bone element; outline: as §4
[32] = system: MDA-MB-231; experiment: Down regulation of CCN3 expression in human MDA-MB-231 cells co-cultured with neonatal Swiss mouse calvariae bone measured on day 7 post treatment by SYBR green-dye based RT-qPCR analysis relative to control; assay type: functional; outline: as §4
[33] = system: MDA-MB-231; experiment: Down regulation of CDH11 expression in human MDA-MB-231 cells co-cultured with neonatal Swiss mouse calvariae bone measured on day 7 post treatment by SYBR green-dye based RT-qPCR analysis

SMILES: O=C1C2NN=C(c3ccc(Cl)cc3)C2C(c2ccc(C(F)(F)F)cc2)N1CCc1c[nH]c2ccccc12 (stereo unspecified)
inhibition at 5 µM [1]: 90%
TGI [2]: Active
TGI [3]: Active
TGI [4]: Active
TGI [5]: Active

SMILES: O=C1C2NN=C(c3ccc(Cl)cc3)C2C(c2cccc(F)c2)N1Cc1c[nH]c2ccccc12 (stereo unspecified)
inhibition at 5 µM [1]: 20%
TGI [2]: Active
TGI [3]: Active
TGI [4]: Active
TGI [5]: Active

pIC50 [6]: 5.54
Activity [15]: Not Active
SMILES: Cc1ccc(N2C(=O)C3NN=C(c4ccc(Cl)cc4)C3C2c2cccc(F)c2)cc1Br (stereo unspecified)
Activity [6]: Dose-dependent effect
Activity [7]: Non-Toxic
Activity [8]: inactive
Activity [9]: inactive
Activity [10]: Active
Activity [11]: Non-Toxic
Activity [12]: Non-Toxic
Activity [13]: Non-Toxic
Activity [14]: inactive
inhibition at 5 µM [1]: > 70%
TGI [2]: 70%
TGI [3]: 60%
TGI [4]: 66%
TGI [5]: 47%
Activity [16]: Non-Toxic
Activity [17]: Active
Activity [18]: Active
Activity [19]: inactive
Activity [20]: inactive
Activity [21]: inactive
Activity [22]: 60%
Activity [23]: inactive
Activity [24]: inactive
Activity [25]: >80%
Activity [26]: Active
Activity [27]: inactive
Activity [28]: Active
Activity [29]: Active

SMILES: Cc1ccc(N2C(=O)C3NN=C(c4ccc(Cl)cc4)C3C2c2cccc(C(F)(F)F)c2)cc1Br (stereo unspecified)
inhibition at 5 µM [1]: > 70%
TGI [2]: Active
TGI [3]: Active
TGI [4]: Active
TGI [5]: Active

SMILES: COc1ccc(N2C(=O)C3NN=C(c4ccc(Cl)cc4)C3C2c2cccc(F)c2)cn1 (stereo unspecified)
TGI [2]: Active
TGI [3]: Active
TGI [4]: Active
TGI [5]: Active

SMILES: O=C1C2NN=C(c3ccc(Cl)cc3)C2C(c2cccc(F)c2)N1c1cccc(Br)c1 (stereo unspecified)
inhibition at 5 µM [1]: > 70%
TGI [2]: Active
TGI [3]: Active
TGI [4]: Active
TGI [5]: Active

SMILES: CCCN1N=C(c2ccc(Cl)cc2)C2C1C(=O)N(c1ccc(C)c(Br)c1)C2c1cccc(F)c1 (stereo unspecified)
inhibition at 5 µM [1]: > 70%
TGI [2]: Active
TGI [3]: Active
TGI [4]: Active
TGI [5]: Active

SMILES: CC(C)N1N=C(c2ccc(Cl)cc2)C2C(c3cccc(F)c3)N(CCc3c[nH]c4ccccc34)C(=O)C21 (stereo unspecified)
inhibition at 5 µM [1]: > 70%
TGI [2]: Active
TGI [3]: 40%
TGI [4]: Active
TGI [5]: 40%

SMILES: Cc1ccc(N2C(=O)C3C(C(c4ccc(Cl)cc4)=NN3C(C)C)C2c2cccc(F)c2)cc1Br (stereo unspecified)
TGI [2]: Active
TGI [3]: Active
TGI [4]: Active
TGI [5]: Active

SMILES: Cc1ccc(N2C(=O)C3C(C(c4ccc(Cl)cc4)=NN3C)C2c2cccc(F)c2)cc1Br (stereo unspecified)
inhibition at 5 µM [1]: > 70%
TGI [2]: Active
TGI [3]: Active
TGI [4]: Active
TGI [5]: Active

SMILES: COc1cccc(C2=NNC3C(=O)N(CCc4c[nH]c5ccccc45)C(c4cccc(F)c4)C23)c1 (stereo unspecified)
inhibition at 5 µM [1]: 90%
TGI [2]: Active
TGI [3]: >50%
TGI [4]: Active
TGI [5]: >50%

pIC50 [6]: 5.59
Activity [15]: Not Active
SMILES: O=C1C2NN=C(c3ccc(Cl)cc3)C2C(c2cccc(F)c2)N1CCc1c[nH]c2ccccc12 (stereo unspecified)
Activity [6]: Dose-dependent effect
Activity [7]: Non-Toxic
Activity [8]: inactive
Activity [9]: inactive
Activity [10]: Active
Activity [11]: Non-Toxic
Activity [12]: Non-Toxic
Activity [13]: Non-Toxic
Activity [14]: inactive
inhibition at 5 µM [1]: > 70%
TGI [2]: 70%
TGI [3]: 60%
TGI [4]: 53%
TGI [5]: 36%
Activity [16]: Non-Toxic
Activity [17]: Active
Activity [18]: Active
Activity [19]: inactive
Activity [20]: inactive
Activity [30]: inactive
Activity [31]: Active
Activity [21]: inactive
Activity [22]: 90%
Activity [23]: inactive
Activity [32]: 90%
Activity [24]: inactive
Activity [26]: Active
Activity [27]: inactive
Activity [28]: Active
Activity [29]: Active
Activity [33]: Active

SMILES: O=C1C2C(C(c3ccc(Cl)cc3)=NN2C2CCCCC2)C(c2cccc(F)c2)N1CCc1c[nH]c2ccccc12 (stereo unspecified)
inhibition [1]: inactive
TGI [2]: Active
TGI [3]: Active
TGI [4]: Active
TGI [5]: Active

SMILES: O=C1C2NN=C(c3ccc(Cl)cc3)C2C(c2cccc(F)c2)N1CCc1cccnc1 (stereo unspecified)
inhibition at 5 µM [1]: 40%
TGI [2]: Active
TGI [3]: Active
TGI [4]: Active
TGI [5]: Active

— ChEMBL document CHEMBL4308891, “Small molecules inhibit ex vivo tumor growth in bone” (Bioorg Med Chem, 2018)
